Data reported in ChEMBL document CHEMBL2331336, “Discovery and structure-activity relationship of 1,3-cyclohexyl amide derivatives as novel mGluR5 negative allosteric modulators” (Bioorg Med Chem Lett, 2013).
In brackets after ≈: the same amount, converted by molar mass.

Molecular target: T1, Metabotropic glutamate receptor 1 (Rattus norvegicus, UniProt P23385)
Experiment: Agonist activity at rat mGluR1 expressed in HEK293 cells assessed as Ca2+ mobilization by FLIPR assay
Type: functional, cell-based
Conditions: not given
Outline: (§1)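 Rat mGluR1 stably in HEK293 cells (1.5% calf serum medium), seeded 24 h earlier, Fluo-4 loaded 1 h at 37 °C in HBSS/HEPES pH 7.4 with probenecid. Curves fitted with Hill equation.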

T1 sequence (P23385 whole entry): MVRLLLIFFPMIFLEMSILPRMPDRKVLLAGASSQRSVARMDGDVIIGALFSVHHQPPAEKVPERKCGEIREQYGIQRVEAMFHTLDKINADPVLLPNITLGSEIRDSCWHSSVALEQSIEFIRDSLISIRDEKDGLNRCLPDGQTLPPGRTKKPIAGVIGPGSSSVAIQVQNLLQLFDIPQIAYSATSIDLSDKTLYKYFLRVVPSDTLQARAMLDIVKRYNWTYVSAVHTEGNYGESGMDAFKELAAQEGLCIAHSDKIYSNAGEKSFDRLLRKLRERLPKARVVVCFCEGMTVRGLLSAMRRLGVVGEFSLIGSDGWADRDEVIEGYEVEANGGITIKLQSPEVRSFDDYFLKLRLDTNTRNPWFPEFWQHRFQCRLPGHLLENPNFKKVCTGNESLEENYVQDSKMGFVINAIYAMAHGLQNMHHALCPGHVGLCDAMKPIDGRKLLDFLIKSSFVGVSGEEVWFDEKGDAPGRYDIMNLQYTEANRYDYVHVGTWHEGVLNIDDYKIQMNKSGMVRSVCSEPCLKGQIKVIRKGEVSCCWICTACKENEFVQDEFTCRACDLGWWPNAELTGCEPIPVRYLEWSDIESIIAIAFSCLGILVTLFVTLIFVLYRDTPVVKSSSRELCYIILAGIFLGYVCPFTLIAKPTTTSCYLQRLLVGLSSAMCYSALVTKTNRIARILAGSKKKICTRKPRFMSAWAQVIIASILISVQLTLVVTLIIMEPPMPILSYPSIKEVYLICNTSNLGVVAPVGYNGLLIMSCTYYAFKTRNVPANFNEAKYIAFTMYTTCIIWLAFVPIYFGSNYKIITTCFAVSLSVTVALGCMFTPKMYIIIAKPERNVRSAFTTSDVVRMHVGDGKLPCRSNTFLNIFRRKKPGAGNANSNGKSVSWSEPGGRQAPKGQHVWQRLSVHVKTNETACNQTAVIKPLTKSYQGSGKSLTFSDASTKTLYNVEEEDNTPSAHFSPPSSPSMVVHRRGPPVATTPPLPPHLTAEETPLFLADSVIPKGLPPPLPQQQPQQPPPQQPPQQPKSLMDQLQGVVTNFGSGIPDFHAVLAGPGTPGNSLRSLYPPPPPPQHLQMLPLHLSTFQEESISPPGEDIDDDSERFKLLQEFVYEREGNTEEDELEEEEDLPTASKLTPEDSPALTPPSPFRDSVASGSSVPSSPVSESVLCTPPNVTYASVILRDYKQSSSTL

`N#Cc1cccc(C(=O)N[C@@H]2CCC[C@@H](NC(=O)c3ccccn3)C2)c1` and `O=C(N[C@@H]1CCC[C@@H](NC(=O)c2cccc(Cl)c2)C1)c1cccc(F)c1` cannot be ordered by EC50: greater than 10000 nM for the first, greater than 10000 nM for the second.

System: not listed separately
Experiment: Kinetic solubility of the compound in potassium phosphate buffer after 4 hrs
Type: physicochemical
Conditions: read-out: Kinetic_solubility
Outline: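 Kinetic solubility: compound from 10 mM DMSO stock diluted into 25 mM potassium phosphate buffer and shaken 4 h. Supernatant analyzed by UPLC with PDA detection at 254 nm.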

First: N#Cc1cccc(C(=O)N[C@@H]2CCC[C@@H](NC(=O)c3ccccn3)C2)c1
Second: O=C(N[C@@H]1CCC[C@@H](NC(=O)c2cccc(Cl)c2)C1)c1cccc(F)c1
The solubility kinetic at 4 h of the first is 44-fold higher: 240 µM (≈ 83.6 µg/mL) for the first, 5.4 µM (≈ 2.02 µg/mL) for the second.

System: Liver
Experiment: Intrinsic clearance in mouse liver microsomes
Type: ADME, Microsome
Conditions: not given

Work on `N#Cc1cccc(C(=O)N[C@@H]2CCC[C@@H](NC(=O)c3ccccn3)C2)c1` yielded an Intrinsic clearance of 1.8 mL/min.

Molecular target: T1, Metabotropic glutamate receptor 1
Experiment: Antagonist activity at rat mGluR1 expressed in HEK293 cells assessed as inhibition of Ca2+ mobilization by FLIPR assay
Type: functional, cell-based
Conditions: not given
Outline: as §1

Compared with `N#Cc1cccc(C(=O)N[C@@H]2CCC[C@@H](NC(=O)c3ccccn3)C2)c1`, `O=C(N[C@@H]1CCC[C@@H](NC(=O)c2cccc(Cl)c2)C1)c1cccc(F)c1` is lower in IC50: greater than 10000 nM for the first, 2100 nM for the second. The second is the more potent here.

System: Liver microsomes
Experiment: Intrinsic clearance in human liver microsomes
Type: ADME, Microsome
Set-up: unit not given here
Conditions: not given

First: N#Cc1cccc(C(=O)N[C@@H]2CCC[C@@H](NC(=O)c3ccccn3)C2)c1
Second: O=C(N[C@@H]1CCC[C@@H](NC(=O)c2cccc(Cl)c2)C1)c1cccc(F)c1
The Intrinsic clearance of the first is lower: 0.5 for the first, 0.8 for the second.

System: Liver microsomes
Experiment: Intrinsic clearance in rat liver microsomes
Type: ADME, Microsome
Conditions: not given

`N#Cc1cccc(C(=O)N[C@@H]2CCC[C@@H](NC(=O)c3ccccn3)C2)c1` and `O=C(N[C@@H]1CCC[C@@H](NC(=O)c2cccc(Cl)c2)C1)c1cccc(F)c1` are within 1.5-fold of each other in Intrinsic clearance: 8.3 mL/min for the first, 9.4 mL/min for the second.

Molecular target: T2, Metabotropic glutamate receptor 5 (Homo sapiens, UniProt P41594)
T2 sequence (P41594 whole entry): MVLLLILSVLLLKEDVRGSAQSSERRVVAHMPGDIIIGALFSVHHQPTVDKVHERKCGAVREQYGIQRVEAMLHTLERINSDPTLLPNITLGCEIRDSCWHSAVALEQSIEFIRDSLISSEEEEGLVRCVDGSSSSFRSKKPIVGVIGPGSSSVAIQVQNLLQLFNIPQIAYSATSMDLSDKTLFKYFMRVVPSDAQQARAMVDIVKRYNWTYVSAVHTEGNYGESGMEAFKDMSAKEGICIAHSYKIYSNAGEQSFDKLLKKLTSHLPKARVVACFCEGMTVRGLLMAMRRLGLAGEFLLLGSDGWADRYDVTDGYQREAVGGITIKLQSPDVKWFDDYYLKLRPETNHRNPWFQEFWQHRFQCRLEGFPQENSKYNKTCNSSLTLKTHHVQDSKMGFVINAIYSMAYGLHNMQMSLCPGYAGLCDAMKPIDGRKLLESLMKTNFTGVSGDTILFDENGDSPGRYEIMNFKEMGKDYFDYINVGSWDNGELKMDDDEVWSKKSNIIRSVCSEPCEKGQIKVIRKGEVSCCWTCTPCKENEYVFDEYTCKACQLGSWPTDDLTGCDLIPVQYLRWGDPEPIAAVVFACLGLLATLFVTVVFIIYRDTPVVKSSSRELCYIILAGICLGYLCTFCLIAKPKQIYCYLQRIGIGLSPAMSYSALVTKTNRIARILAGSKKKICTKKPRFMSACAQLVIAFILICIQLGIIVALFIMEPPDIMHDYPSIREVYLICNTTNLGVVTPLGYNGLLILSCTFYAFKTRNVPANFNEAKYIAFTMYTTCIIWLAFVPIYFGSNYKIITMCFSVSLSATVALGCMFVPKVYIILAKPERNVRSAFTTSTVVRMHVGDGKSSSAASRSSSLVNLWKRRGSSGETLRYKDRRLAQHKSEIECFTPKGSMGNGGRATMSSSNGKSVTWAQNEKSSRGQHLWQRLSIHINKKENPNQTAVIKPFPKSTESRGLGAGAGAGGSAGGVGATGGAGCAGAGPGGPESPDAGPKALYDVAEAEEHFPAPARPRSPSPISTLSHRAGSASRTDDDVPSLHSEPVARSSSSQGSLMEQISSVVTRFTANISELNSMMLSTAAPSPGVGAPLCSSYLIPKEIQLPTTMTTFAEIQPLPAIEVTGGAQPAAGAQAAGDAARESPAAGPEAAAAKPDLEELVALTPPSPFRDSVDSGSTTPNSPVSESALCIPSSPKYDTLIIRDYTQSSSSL
Experiment: Antagonist activity at human mGluR5 expressed in HEK293 cells assessed as inhibition of Ca2+ mobilization by FLIPR assay
Type: functional, cell-based
Conditions: not given

First: N#Cc1cccc(C(=O)N[C@@H]2CCC[C@@H](NC(=O)c3ccccn3)C2)c1
Second: N#Cc1cccc(C(=O)N[C@H]2CCC[C@H](NC(=O)c3ccccn3)C2)c1
The IC50 of the first is lower: 231 nM for the first, greater than 10000 nM for the second. The first is the more potent here.

Compared with `N#Cc1cccnc1C(=O)NC1CCCC(NC(=O)c2cccc(Cl)c2)C1` (mixture of isomers), `Cc1cccnc1C(=O)N[C@H]1CCC[C@H](NC(=O)c2cccc(Cl)c2)C1` (relative stereo) is 12-fold higher in IC50: 671 nM for the first, 7840 nM for the second.

First: CN(C)c1ccc(C(=O)N[C@H]2CCC[C@H](NC(=O)c3cccc(Cl)c3)C2)cc1
Second: CN(C)c1cccc(C(=O)N[C@H]2CCC[C@H](NC(=O)c3cccc(Cl)c3)C2)c1 (relative stereo)
The IC50 of the first is lower: 473 nM for the first, greater than 10000 nM for the second.

`O=C(NC1CCCC2(CN=C(c3cccc(Cl)c3)O2)C1)c1ccncc1` (mixture of isomers) and `O=C(NC1CCCC2(CN=C(c3cccc(Cl)c3)O2)C1)c1cccnc1` (mixture of isomers) cannot be ordered by IC50: greater than 10000 nM for the first, greater than 10000 nM for the second.

Going from `O=C(N[C@H]1CCC[C@H](NC(=O)c2cccc(F)c2)C1)c1cccc(F)c1` to `O=C(NC1CCCC(NC(=O)c2cccc(Cl)c2)C1)c1cccc(F)c1` (racemic), the IC50 falls from 593 nM to 86 nM (6.9-fold).

`O=C(N[C@H]1CCC[C@H](NC(=O)c2cccc(Cl)c2)C1)c1ccccc1` (relative stereo) and `O=C(N[C@H]1CCC[C@H](NC(=O)c2ccccc2F)C1)c1cccc(Cl)c1` (relative stereo) are within 1.5-fold of each other in IC50: 228 nM for the first, 175 nM for the second.

Going from `O=C(N[C@H]1CCC[C@H](NC(=O)c2cccc(Cl)c2)C1)c1cccnc1` (relative stereo) to `O=C(N[C@H]1CCC[C@H](NC(=O)c2cccc(Cl)c2)C1)c1ccncc1` (relative stereo), the IC50 falls from 612 nM to 300 nM (2-fold). The second is the more potent here.

Going from `O=C(NC1CCCC(NC(=O)c2ccccn2)C1)c1cccc(Cl)c1` (racemic) to `O=C(N[C@H]1CCC[C@H](NC(=O)c2ccccn2)C1)c1cccc(Cl)c1`, the IC50 rises from 314 nM to greater than 10000 nM. The first is the more potent here.

`CN(C(=O)c1cccc(Cl)c1)C1CCCC(N(C)C(=O)c2cccc(Cl)c2)C1` (stereo unspecified) and `CN(C(=O)c1cccc(Cl)c1)C1CCCC(NC(=O)c2cccc(Cl)c2)C1` (stereo unspecified) cannot be ordered by IC50: greater than 10000 nM for the first, greater than 10000 nM for the second.

Going from `O=C(N[C@@H]1CCC[C@@H](C(=O)Nc2ccccn2)C1)c1cccc(Cl)c1` to `N#Cc1cccc(C(=O)N[C@@H]2CCC[C@@H](C(=O)Nc3ccccn3)C2)c1`, the IC50 rises from 5000 nM to greater than 10000 nM.

`O=C(N[C@H]1CCC[C@H](NC(=O)c2cccc(Cl)c2)C1)c1ccc(F)cc1` (relative stereo) and `COc1ccc(C(=O)N[C@H]2CCC[C@H](NC(=O)c3cccc(Cl)c3)C2)cc1` (relative stereo) are within 1.5-fold of each other in IC50: 194 nM for the first, 266 nM for the second.

Compared with `Cc1cccc(C(=O)N[C@@H]2CCC[C@@]3(CN=C(c4cccc(Cl)c4)O3)C2)n1`, `Cc1cccc(C(=O)N[C@H]2CCC[C@@]3(CN=C(c4cccc(Cl)c4)O3)C2)n1` (relative stereo) is 3.5-fold lower in IC50: 5230 nM for the first, 1510 nM for the second. The second is the more potent here.

Compared with `Cc1cccc(C(=O)N[C@@H]2CCC[C@@]3(CN=C(c4cccc(Cl)c4)O3)C2)n1` (relative stereo), `O=C(NC1CCCC2(CN=C(c3cccc(Cl)c3)O2)C1)c1ccccn1` (mixture of isomers) is 9-fold higher in IC50: 72 nM for the first, 647 nM for the second. The first is the more potent here.

Going from `Cc1cccc(C(=O)N[C@H]2CCC[C@H](NC(=O)c3ccccn3)C2)c1` (relative stereo) to `O=C(N[C@@H]1CCC[C@H](NC(=O)c2ccccn2)C1)c1cccc(Cl)c1` (relative stereo), the IC50 rises from 1000 nM to 1510 nM (1.5-fold).

Going from `O=C(Cc1ccccn1)N[C@H]1CCC[C@H](NC(=O)c2cccc(Cl)c2)C1` (relative stereo) to `O=C(N[C@H]1CCC[C@H](NC(=O)c2ncccn2)C1)c1cccc(Cl)c1` (relative stereo), the IC50 falls from greater than 10000 nM to 425 nM. The second is the more potent here.

First: O=C(N[C@H]1CCC[C@H](C(=O)Nc2cccc(Cl)c2)C1)c1ccccn1
Second: COc1cccc(C(=O)NC2CCCC(NC(=O)c3ccccn3)C2)c1 (mixture of isomers)
The IC50 of the first is lower: 468 nM for the first, greater than 10000 nM for the second. The first is the more potent here.

Going from `N#Cc1cccc(C(=O)N[C@@H]2CCC[C@H](NC(=O)c3ccccn3)C2)c1` (relative stereo) to `N#Cc1cccc(C(=O)NC2CCCC(NC(=O)c3ccccn3)C2)c1` (racemic), the IC50 falls from greater than 10000 nM to 531 nM.

First: O=C(NC1CCCC(NC(=O)c2cccc(Cl)c2)C1)c1cccc(Cl)c1 (mixture of isomers)
Second: O=C(N[C@H]1CCC[C@H](NC(=O)c2cccc(Cl)c2)C1)c1cccc(F)c1
The IC50 of the first is 69-fold lower: 139 nM for the first, 9600 nM for the second. The first is the more potent here.

Going from `Cc1cccc(C(=O)N[C@H]2CCC[C@H](NC(=O)c3cccc(Cl)c3)C2)n1` (racemic) to `Cc1ccnc(C(=O)N[C@H]2CCC[C@H](NC(=O)c3cccc(Cl)c3)C2)c1` (relative stereo), the IC50 rises from 290 nM to 3400 nM (12-fold). The first is the more potent here.

First: O=C(N[C@H]1CCC[C@H](NC(=O)c2cnccn2)C1)c1cccc(Cl)c1 (relative stereo)
Second: O=C(N[C@@H]1CCC[C@@H](NC(=O)c2cccc(Cl)c2)C1)c1cccc(F)c1
The IC50 of the first is 23-fold higher: 1370 nM for the first, 59 nM for the second. The second is the more potent here.

`COc1cccc(C(=O)N[C@H]2CCC[C@H](NC(=O)c3cccc(Cl)c3)C2)c1` (relative stereo) and `O=C(N[C@H]1CCC[C@H](NC(=O)C2CCCCC2)C1)c1cccc(Cl)c1` (relative stereo) are within 1.5-fold of each other in IC50: 789 nM for the first, 857 nM for the second.

Going from `O=C(N[C@H]1CCC[C@H](NC(=O)c2ccccn2)C1)c1ccccn1` to `O=C(N[C@@H]1CCC[C@@]2(CN=C(c3cccc(Cl)c3)O2)C1)c1ccccn1`, the IC50 rises from 1150 nM to 2910 nM (2.5-fold). The first is the more potent here.

System: not listed separately
Experiment: Partition co-efficient, log D at pH 7.4 of the compound by shake flask method
Type: physicochemical
Conditions: buffer

Compound `O=C(N[C@@H]1CCC[C@@H](NC(=O)c2cccc(Cl)c2)C1)c1cccc(F)c1` has a logD greater than 5.

System: not listed separately
Experiment: Plasma protein binding in human
Type: ADME, cell-free
Conditions: read-out: PPB (converted)

Compared with `N#Cc1cccc(C(=O)N[C@@H]2CCC[C@@H](NC(=O)c3ccccn3)C2)c1`, `O=C(N[C@@H]1CCC[C@@H](NC(=O)c2cccc(Cl)c2)C1)c1cccc(F)c1` is lower in fraction unbound: 0.157 for the first, 0.039 for the second.

Molecular target: T2, Metabotropic glutamate receptor 5
Experiment: Displacement of [3H]-ABP688 from human mGluR5 expressed in HEK293 cells after 60 mins by scintillation counting
Type: cell-based
Conditions: not given

`N#Cc1cccc(C(=O)N[C@@H]2CCC[C@@H](NC(=O)c3ccccn3)C2)c1` and `N#Cc1cccc(C(=O)NC2CCCC(NC(=O)c3ccccn3)C2)c1` (racemic) are within 1.5-fold of each other in Ki: 1270 nM for the first, 1540 nM for the second.

First: N#Cc1cccnc1C(=O)NC1CCCC(NC(=O)c2cccc(Cl)c2)C1 (mixture of isomers)
Second: O=C(N[C@H]1CCC[C@H](NC(=O)c2ncccn2)C1)c1cccc(Cl)c1 (relative stereo)
The Ki of the first is 3-fold lower: 1250 nM for the first, 3790 nM for the second.

Going from `O=C(N[C@H]1CCC[C@H](NC(=O)c2cccc(Cl)c2)C1)c1ccccc1` (relative stereo) to `O=C(NC1CCCC(NC(=O)c2cccc(Cl)c2)C1)c1cccc(F)c1` (racemic), the Ki falls from 672 nM to 320 nM (2.1-fold). The second binds more tightly here.

First: O=C(N[C@H]1CCC[C@H](NC(=O)c2ccccc2F)C1)c1cccc(Cl)c1 (relative stereo)
Second: O=C(N[C@@H]1CCC[C@@H](NC(=O)c2cccc(Cl)c2)C1)c1cccc(F)c1
The Ki of the first is 3.6-fold higher: 760 nM for the first, 211 nM for the second.

`O=C(N[C@H]1CCC[C@H](NC(=O)c2cccc(Cl)c2)C1)c1ccc(F)cc1` (relative stereo) and `COc1ccc(C(=O)N[C@H]2CCC[C@H](NC(=O)c3cccc(Cl)c3)C2)cc1` (relative stereo) are within 1.5-fold of each other in Ki: 492 nM for the first, 674 nM for the second.

`O=C(N[C@H]1CCC[C@H](NC(=O)c2cccc(Cl)c2)C1)c1ccncc1` (relative stereo) and `Cc1cccc(C(=O)N[C@H]2CCC[C@H](NC(=O)c3cccc(Cl)c3)C2)n1` (racemic) are within 1.5-fold of each other in Ki: 445 nM for the first, 582 nM for the second.

Work on `O=C(NC1CCCC2(CN=C(c3cccc(Cl)c3)O2)C1)c1ccccn1` (mixture of isomers) yielded a Ki of 30 nM.
